# Screens (PubChem BioAssay)
# Hck Nef HTS: inhibitors of Nef-activated human Hck kinase, primary screen, biochemical, Z-Lyte FRET, 384-well, Hck-YEEI | inhibition, % at 20 µM | Tyrosine-protein kinase HCK (Homo sapiens), P08631 | 220,000 tested, 0.68% active | Recombinant Hck-YEEI plus Nef, Z-Lyte FRET kinase assay;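 active = Hck-Nef kinase inhibition above about 50%, limit read from the data; inactive = inhibition below that limit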;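 also: 0% = DMSO with Hck plus Nef and 100% = Hck alone without Nef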
# RanGTP-Imp inh: inhibitors of RanGTP-importin-beta interaction, primary screen, biochemical, FRET, CFP-Ran, YFP-importin-beta, homogeneous. cell-free CFP-Ran/YFP-importin-beta FRET ratio. AID 2216, 2009. 300,000 tested, 1.1% active. inhibition, % (no concentration beside the values);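 active = more than half of the replicate wells show a fall in the fluorescence ratio signal beyond about 16%, limit read from the data, passing the limit was not always enough; inconclusive = exactly half of the replicate wells pass the set limit; inactive = fewer than half of replicates pass the limit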;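 also: 0% = DMSO wells and 100% = Ran loaded with GDP instead of GTP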
# Runt-SMMHC FRET: inhibitors of RUNX1 Runt–CBFb-SMMHC binding, primary screen, biochemical, FRET, Cerulean-Runt, Venus-CBFb-SMMHC, uHTS; Runt-related transcription factor 1 (Homo sapiens) + Core-binding factor subunit beta …; Cerulean-Runt/Venus-CBFb-SMMHC FRET ratio 530/480, 1 h; inhibition, % at 20 µM; 220,000 tested, 0.74% active; AID 1434, 2008;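 active = mean inhibition across duplicate retests at 20 µM reaching about 50%, limit read from the data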;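 also: 0% = DMSO wells and 100% = wells with excess untagged CBFb-SMMHC; inhibitors lower the FRET ratio by blocking Runt binding to CBFb-SMMHC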
# Target sequence (Q01196 whole entry, looked up): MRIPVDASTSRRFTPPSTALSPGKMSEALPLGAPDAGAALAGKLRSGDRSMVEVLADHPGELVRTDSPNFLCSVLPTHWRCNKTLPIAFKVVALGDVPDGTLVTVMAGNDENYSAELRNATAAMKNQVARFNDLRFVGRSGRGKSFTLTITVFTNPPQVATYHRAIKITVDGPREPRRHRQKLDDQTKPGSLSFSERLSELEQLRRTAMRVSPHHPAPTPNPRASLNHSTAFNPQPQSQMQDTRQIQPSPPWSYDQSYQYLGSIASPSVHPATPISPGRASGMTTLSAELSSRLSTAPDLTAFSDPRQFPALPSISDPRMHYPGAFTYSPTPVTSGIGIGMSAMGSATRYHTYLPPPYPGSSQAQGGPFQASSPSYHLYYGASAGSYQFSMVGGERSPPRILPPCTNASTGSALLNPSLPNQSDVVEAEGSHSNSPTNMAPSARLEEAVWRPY
# Target sequence (Q13951 whole entry, looked up): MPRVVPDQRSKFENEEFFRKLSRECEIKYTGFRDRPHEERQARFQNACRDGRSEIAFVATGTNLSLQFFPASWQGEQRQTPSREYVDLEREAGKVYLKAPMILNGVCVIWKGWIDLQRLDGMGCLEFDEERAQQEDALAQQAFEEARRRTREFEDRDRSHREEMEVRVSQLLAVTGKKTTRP
# Runt-CBFb FRET: inhibitors of RUNX1 Runt–CBFb binding, primary screen, biochemical, FRET, Cerulean-Runt, Venus-CBFb, uHTS; Runt-related transcription factor 1 (Homo sapiens) + Core-binding factor subunit beta …; Cerulean-Runt/Venus-CBFb FRET ratio 530/480, 1 h; inhibition, % at 20 µM; 220,000 tested, 0.46% active; AID 1496, 2009;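 active = inhibition over about 50% at 20 µM in the single-dose screen, limit read from the data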;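 also: 0% = DMSO wells and 100% = excess unlabeled CBFb competitor control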
#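 Schedule: protein complex preformed 1 h, compound exposure 1 h, room temperature, dark; test system: Cerulean-labeled Runt domain protein; amount: 100 nM per protein; buffer or medium: Tris 50 mM pH 7.5, KCl, K2SO4, 0.01% BSA; read-out: loss of energy transfer signal; detection: FRET fluorescence; controls: 5 µM unlabeled CBFb as full-inhibition high control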
# RUNX1 CBFb TR: inhibitors of RUNX1 Runt–CBFb binding, biochemical, TR-FRET; shares compounds with Runt-CBFb FRET; TR-FRET RUNX1 Runt domain-CBFb binding; inhibition, % at 20 µM; 480 tested, 20% active; in the data active = inhibition above about 40%
# * = called active by the depositor; u = inconclusive; x = not tested or not shown; + = active, no number. This is a sample that favours compounds with a hit; in the whole collection about 1.9% have one here.
SMILES,Hck Nef HTS,RanGTP-Imp inh,Runt-SMMHC FRET,Runt-CBFb FRET,RUNX1 CBFb TR
O=C1c2ccccc2-c2c1cccc2C(=O)N(CCO)CCO,-1.0,-2.8,-1.2,74.6*,-25.7
C=CCOC(=O)C1=C(C)N=c2s/c(=C3\C(=O)N(CC(=O)O)c4ccccc43)c(=O)n2C1c1ccc(OC)cc1 (stereo unspecified),49.3,-4.4,-35.1,53.0*,29.3
COc1cc(OC)c2cc(C(=O)N[C@@H](Cc3ccccc3)C(=O)O)n(C)c2c1,x,1.1,x,x,x
CC(C)Cn1c(N)c(C(=O)NCC2CCCO2)c2nc3ccccc3nc21 (stereo unspecified),53.2*,82.2*,57.7*,52.1*,30.9
CC(=O)Nc1ccc(S(=O)(=O)Nc2nc3cc4c(cc3nc2Cl)OCCO4)cc1,89.1*,10.7,75.4*,51.0*,36.1
O=C(Cn1c(=O)oc2ccccc21)Nc1n[nH]c(=S)s1,-64.9,0.4,22.2,54.5*,63.0*
O=C1CCCC2=C1C(c1ccc(O)c(O)c1)c1c(ccc3ncccc13)N2 (stereo unspecified),21.6,5.5,40.7,51.1*,44.1*
FC(F)Oc1ccc(-c2csc(NNC3=NCCCCC3)n2)cc1,2.4,0.1,28.2,54.7*,6.0
Cc1ccccc1N=Cc1cc2c(cc1O)OC(N)=C(C#N)C2c1ccccc1 (stereo unspecified),5.8,30.4*,108.8*,71.1*,0.2
COc1ccc(S(=O)(=O)N2CCN(C(=O)c3cc(-c4ccc(C)cc4)n[nH]3)CC2)cc1,x,2.3,x,x,x
COc1ccc(N2CCN(c3nccs3)CC2)cc1,x,-0.7,x,x,x
O=C(Oc1cc2oc(=O)c3c(c2cc1Cl)CCCC3)c1ccco1,82.8*,-2.9,120.1*,67.8*,36.5
CCCN(Cc1nnc(-c2ccccc2Cl)o1)C(=O)c1cc([N+](=O)[O-])cc([N+](=O)[O-])c1,2.4,u,-3.0,-2.2,x
O=C(COc1cc2oc(=O)c3c(c2cc1Cl)CCC3)NCCN1CCOCC1,x,4.0,x,x,x
Oc1ccc(N=Cc2ccc(-c3cccs3)s2)cc1,1.4,28.3*,x,69.2*,49.9*
O=C(Nc1cccc(/C=C/c2nc3ccccc3c(=O)[nH]2)c1)c1ccccc1Cl,22.9,3.3,-4.7,-1.4,x
Cc1ccc(S(=O)(=O)NC(C(=O)Oc2cc3oc(=O)cc(C)c3cc2Cl)C(C)C)cc1 (stereo unspecified),100.3*,u,114.9*,60.6*,52.8*
COc1ccc(C(=O)NCCCn2ccnc2)cc1,-0.6,-0.6,0.1,0.0,x
CC1(C)Cc2c(C#N)c(NC3CCCCC3)nc(-c3ccco3)c2CO1,35.2,10.5,9.3,7.6,x
N#Cc1c(N)n(-c2cccc(O)c2)c2nc3ccccc3nc12,72.4*,26.5*,101.5*,72.8*,27.5
CCS(=O)(=O)Nc1cccc(-c2nc3cccnc3s2)c1,22.3,-0.2,-2.4,0.4,x
CCCn1c(C(O)c2cccc(OC)c2)nc2ccccc21 (stereo unspecified),x,-1.2,x,x,x
O=C(O[C@@H]1OC2COC(=O)c3cc(O)c(O)c(O)c3-c3c(cc(O)c(O)c3O)C(=O)O[C@@H]([C@H]1O)[C@@H]2O)c1cc(O)c(O)c(O)c1,37.7,5.5,41.7,56.6*,66.7*
CN1CCc2cccc3c2[C@H]1Cc1ccc(O)c(O)c1-3,3.9,3.2,x,73.3*,36.1
COc1ccc(/C=N/NC(=O)c2cccc(NC(C)=O)c2)c(C(=O)O)c1OC,26.5,-1.6,-0.3,-0.2,x
SMILES,Hck Nef HTS,RanGTP-Imp inh,Runt-SMMHC FRET,Runt-CBFb FRET,RUNX1 CBFb TR
O=C(O)C(=O)/C(=C\c1ccc([N+](=O)[O-])cc1)c1ccc2ccccc2n1,-5.1,9.2,25.4,14.7,x
O=C(NCC1CCCO1)c1cc2ccccc2nc1Cl (stereo unspecified),6.9,7.3,-1.8,1.4,x
CCSc1nc2ccccc2n1C(=O)/C=C\c1ccc(OC)c(OC)c1,2.7,3.8,-4.7,-4.7,x
CCOC(=O)C1CCN(C(=O)CN2C(=O)CSc3ccc(S(=O)(=O)N4CCOCC4)cc32)CC1,x,1.0,x,x,x
Cc1n[nH]c(C)c1S(=O)(=O)N1CCCC(C(=O)NC2CCCCC2)C1 (stereo unspecified),7.4,5.9,-1.1,1.8,x
CCCC(C)c1nnc(NC(=O)c2cc(C(=O)OC)cc([N+](=O)[O-])c2)s1 (stereo unspecified),-0.8,1.2,44.9,53.3*,9.2
CCOc1ccc(C(=O)C2CCN(C(=O)c3ccc([N+](=O)[O-])cc3)CC2)cc1,x,2.5,x,x,x
COc1cc(-c2nc3ccccc3s2)ccc1O,154.6*,0.3,154.3*,78.7*,34.1
COc1cc(-c2nnc(COC(=O)c3c4c(nc5ccccc35)CCCC4)o2)cc(OC)c1OC,0.8,x,-3.0,-4.1,x
Cc1c(Cl)cccc1-c1ccc(CNCc2ccccn2)o1,x,0.4,x,x,x
CC(C)(C)OC(=O)N1CCC(C(=O)N2CCOCC2)CC1,5.6,1.2,0.3,84.3*,-49.9
CN1CCc2c(sc(/N=C/c3c[nH]c4ccccc34)c2C(N)=O)C1,14.5,46.2*,13.7,53.3*,-42.3
COc1ccc(C(=O)NCc2nnc(SCC(=O)Nc3nc4ccccc4s3)o2)cc1,1.2,0.9,-3.3,56.7*,-23.4
CCC(C)NC(=O)c1ccc([N+](=O)[O-])c(Cl)c1 (stereo unspecified),3.5,-2.2,3.7,2.2,x
CC(=O)Oc1cc2oc(=O)cc(C)c2cc1Cl,+,12.5,113.0*,78.6*,-57.2
COc1cc(C(=O)NCc2nnc(SCC(=O)Nc3nc4ccccc4s3)o2)cc(OC)c1OC,-2.3,4.9,48.4,53.4*,-1.9
O=S(=O)(Nc1ccc(-c2nc3cccnc3s2)cc1)c1ccc(Cl)s1,9.1,u,x,67.7*,29.6
CCn1c(SCC(=O)N2CCOCC2)nnc1C(C)NC(=O)c1ccccc1 (stereo unspecified),x,1.7,x,x,x
S=c1[nH]nc(-c2cc3c(s2)-c2ccccc2CC3)o1,28.7,17.3*,70.2*,56.9*,16.6
COc1ccc(NS(=O)(=O)c2cccc(C(=O)NNC(=O)CNC(=O)c3ccco3)c2)cc1,x,-4.2,x,x,x
Cc1nc2ccc(S(=O)(=O)Nc3cccc(-c4nc5cccnc5s4)c3)cc2s1,-9.4,0.9,1.2,43.9,x
Cc1ccn(-c2cc(O)c(-n3ccc(C)n3)cc2O)n1,8.5,7.6,25.3,64.1*,37.1
O=S(=O)(Nc1ccc(-c2nc3cccnc3s2)cc1)c1ccccc1F,+,9.3,146.1*,80.8*,-2.4
